Converted amounts (≈) assume the structure as drawn.
What was measured:
Format in all cases: functional
Pseudomonas aeruginosa [1] = test: Antimicrobial activity against Pseudomonas aeruginosa PAO1 by Etest method
Procedure, shortened: (§1)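 MICs read from Etest strips on Mueller-Hinton agar per manufacturer's instructions; agents ceftazidime, cefepime, aztreonam, piperacillin, piperacillin-tazobactam, imipenem and meropenem.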

Pseudomonas aeruginosa [2] = test: Antimicrobial activity against nagZ::lox gene-deficient Pseudomonas aeruginosa PAO1 by Etest method; procedure, shortened: as §1
Pseudomonas aeruginosa [3] = test: Antimicrobial activity against ampD::lox and nagZ::lox gene-deficient Pseudomonas aeruginosa PAO1 by Etest method; procedure, shortened: as §1
Pseudomonas aeruginosa [4] = test: Antimicrobial activity against dacB::lox gene-deficient Pseudomonas aeruginosa PAO1 by Etest method; procedure, shortened: as §1
Pseudomonas aeruginosa [5] = test: Antimicrobial activity against ampD::lox gene-deficient Pseudomonas aeruginosa PAO1 harboring dacB gene by Etest method; procedure, shortened: as §1
Pseudomonas aeruginosa [6] = test: Antimicrobial activity against ampD::lox and nagZ::lox gene-deficient Pseudomonas aeruginosa PAO1 harboring dacB gene by Etest method; procedure, shortened: as §1
Pseudomonas aeruginosa [7] = test: Antimicrobial activity against ampD::lox, ampDh2::lox,ampDh3::lox and nagZ::lox gene-deficient Pseudomonas aeruginosa PAO1 by Etest method; procedure, shortened: as §1
Pseudomonas aeruginosa [8] = test: Antimicrobial activity against ampR::lox gene-deficient Pseudomonas aeruginosa PAO1 by Etest method; procedure, shortened: as §1
Pseudomonas aeruginosa [9] = test: Antimicrobial activity against ampC::lox gene-deficient Pseudomonas aeruginosa PAO1 by Etest method; procedure, shortened: as §1
Pseudomonas aeruginosa [10] = test: Antimicrobial activity against Pseudomonas aeruginosa PAO1 by broth microdilution method
Procedure, shortened: (§2)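 Broth microdilution MICs of ceftazidime, aztreonam and piperacillin in 100 μl cation-adjusted Mueller-Hinton broth, with or without NagZ inhibitor PUGNAc at 0.5 mM or 5 mM; measurements in triplicate.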

Pseudomonas aeruginosa [11] = test: Antimicrobial activity against ampD::lox gene-deficient Pseudomonas aeruginosa PAO1 by broth microdilution method; procedure, shortened: as §2
Pseudomonas aeruginosa [12] = test: Antimicrobial activity against dacB::lox gene-deficient Pseudomonas aeruginosa PAO1 by broth microdilution method; procedure, shortened: as §2
Pseudomonas aeruginosa [13] = test: Antimicrobial activity against ampD::lox gene-deficient Pseudomonas aeruginosa PAO1 harboring dacB gene by broth microdilution method; procedure, shortened: as §2
Pseudomonas aeruginosa [14] = test: Antimicrobial activity against Pseudomonas aeruginosa PAO1 by broth microdilution method in presence of 0.5 mM NagZ inhibitor PUGNAc; procedure, shortened: as §2
Pseudomonas aeruginosa [15] = test: Antimicrobial activity against ampD::lox gene-deficient Pseudomonas aeruginosa PAO1 by broth microdilution method in presence of 0.5 mM NagZ inhibitor PUGNAc; procedure, shortened: as §2
Pseudomonas aeruginosa [16] = test: Antimicrobial activity against dacB::lox gene-deficient Pseudomonas aeruginosa PAO1 by broth microdilution method in presence of 0.5 mM NagZ inhibitor PUGNAc; procedure, shortened: as §2
Pseudomonas aeruginosa [17] = test: Antimicrobial activity against ampD::lox gene-deficient Pseudomonas aeruginosa PAO1 harboring dacB gene by broth microdilution method in presence of 0.5 mM NagZ inhibitor PUGNAc
Procedure, shortened: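 MICs of ceftazidime, aztreonam and piperacillin determined by broth microdilution in cation-adjusted Mueller-Hinton broth, with 0.5 mM of the N-acetyl-β-glucosaminidase (NagZ) inhibitor PUGNAc added alongside the β-lactam and untreated controls run in parallel; all measurements performed in triplicate.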

Pseudomonas aeruginosa [18] = test: Antimicrobial activity against Pseudomonas aeruginosa PAO1 by broth microdilution method in presence of 5 mM NagZ inhibitor PUGNAc; procedure, shortened: as §2
Pseudomonas aeruginosa [19] = test: Antimicrobial activity against ampD::lox gene-deficient Pseudomonas aeruginosa PAO1 by broth microdilution method in presence of 5 mM NagZ inhibitor PUGNAc; procedure, shortened: as §2
Pseudomonas aeruginosa [20] = test: Antimicrobial activity against dacB::lox gene-deficient Pseudomonas aeruginosa PAO1 by broth microdilution method in presence of 5 mM NagZ inhibitor PUGNAc; procedure, shortened: as §2
Pseudomonas aeruginosa [21] = test: Antimicrobial activity against ampD::lox gene-deficient Pseudomonas aeruginosa PAO1 harboring dacB gene by broth microdilution method in presence of 5 mM NagZ inhibitor PUGNAc; procedure, shortened: as §2
Pseudomonas aeruginosa [22] = test: Antimicrobial activity against ampD::lox gene-deficient Pseudomonas aeruginosa PAO1 by Etest method; procedure, shortened: as §1
Pseudomonas aeruginosa [23] = test: Antimicrobial activity against ampD::lox, ampDh2::lox and ampDh3::lox gene-deficient Pseudomonas aeruginosa PAO1 by Etest method
Procedure, shortened: (§3)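 Etest strips on Mueller-Hinton agar, read per manufacturer's recommendations; P. aeruginosa PAO1 triple mutant deficient in ampD, ampDh2 and ampDh3 (lox deletions). Agents tested by Etest: ceftazidime, cefepime, aztreonam, piperacillin, piperacillin-tazobactam, imipenem, meropenem.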

Pseudomonas aeruginosa [24] = test: Antimicrobial activity against Pseudomonas aeruginosa PAO1 by Etest method in presence of beta-lactamase inhibitor Tazobactam; procedure, shortened: as §1
Pseudomonas aeruginosa [25] = test: Antimicrobial activity against nagZ::lox gene-deficient Pseudomonas aeruginosa PAO1 by Etest method in presence of beta-lactamase inhibitor Tazobactam; procedure, shortened: as §1
Pseudomonas aeruginosa [26] = test: Antimicrobial activity against ampD::lox gene-deficient Pseudomonas aeruginosa PAO1 by Etest method in presence of beta-lactamase inhibitor Tazobactam; procedure, shortened: as §1
Pseudomonas aeruginosa [27] = test: Antimicrobial activity against ampD::lox and nagZ::lox gene-deficient Pseudomonas aeruginosa PAO1 by Etest method in presence of beta-lactamase inhibitor Tazobactam
Procedure, shortened: (§4)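 MICs on Mueller-Hinton agar by Etest strips (piperacillin-tazobactam among the agents tested), per manufacturer's instructions.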

Pseudomonas aeruginosa [28] = test: Antimicrobial activity against dacB::lox gene-deficient Pseudomonas aeruginosa PAO1 by Etest method in presence of beta-lactamase inhibitor Tazobactam; procedure, shortened: as §1
Pseudomonas aeruginosa [29] = test: Antimicrobial activity against dacB::lox and nagZ::lox gene-deficient Pseudomonas aeruginosa PAO1 by Etest method in presence of beta-lactamase inhibitor Tazobactam; procedure, shortened: as §4
Pseudomonas aeruginosa [30] = test: Antimicrobial activity against ampD::lox and nagZ::lox gene-deficient Pseudomonas aeruginosa PAO1 harboring dacB gene by Etest method in presence of beta-lactamase inhibitor Tazobactam; procedure, shortened: as §1
Pseudomonas aeruginosa [31] = test: Antimicrobial activity against ampD::lox, ampDh2::lox and ampDh3::lox gene-deficient Pseudomonas aeruginosa PAO1 by Etest method in presence of beta-lactamase inhibitor Tazobactam; procedure, shortened: as §3
Pseudomonas aeruginosa [32] = test: Antimicrobial activity against ampD::lox, ampDh2::lox,ampDh3::lox and nagZ::lox gene-deficient Pseudomonas aeruginosa PAO1 by Etest method in presence of beta-lactamase inhibitor Tazobactam; procedure, shortened: as §4
Pseudomonas aeruginosa [33] = test: Antimicrobial activity against ampR::lox gene-deficient Pseudomonas aeruginosa PAO1 by Etest method in presence of beta-lactamase inhibitor Tazobactam; procedure, shortened: as §1
Pseudomonas aeruginosa [34] = test: Antimicrobial activity against ampC::lox gene-deficient Pseudomonas aeruginosa PAO1 by Etest method in presence of beta-lactamase inhibitor Tazobactam; procedure, shortened: as §1

SMILES | MIC (Pseudomonas aeruginosa [2]) | MIC (Pseudomonas aeruginosa [4]) | MIC (Pseudomonas aeruginosa [5]) | MIC (Pseudomonas aeruginosa [7]) | MIC (Pseudomonas aeruginosa [8]) | MIC (Pseudomonas aeruginosa [9]) | MIC (Pseudomonas aeruginosa [10]) | MIC (Pseudomonas aeruginosa [11]) | MIC (Pseudomonas aeruginosa [12]) | MIC (Pseudomonas aeruginosa [13]) | MIC (Pseudomonas aeruginosa [14]) | MIC (Pseudomonas aeruginosa [15]) | MIC (Pseudomonas aeruginosa [16]) | MIC (Pseudomonas aeruginosa [17]) | MIC (Pseudomonas aeruginosa [18]) | MIC (Pseudomonas aeruginosa [19]) | MIC (Pseudomonas aeruginosa [20]) | MIC (Pseudomonas aeruginosa [21]) | further results
CO/N=C(\C(=O)N[C@@H]1C(=O)N2C(C(=O)[O-])=C(C[N+]3(C)CCCC3)CS[C@H]12)c1csc(N)n1 [CEFEPIME] | 1.5 µg/mL (≈ 3.12 µM) | 12 µg/mL (≈ 25 µM) | 48 µg/mL (≈ 99.9 µM) | 3 µg/mL (≈ 6.24 µM) | 2 µg/mL (≈ 4.16 µM) | 1 µg/mL (≈ 2.08 µM) | – | – | – | – | – | – | – | – | – | – | – | – | MIC (Pseudomonas aeruginosa [1]): 1.5 µg/mL (≈ 3.12 µM); MIC (Pseudomonas aeruginosa [3]): 1.5 µg/mL (≈ 3.12 µM); MIC (Pseudomonas aeruginosa [6]): 3 µg/mL (≈ 6.24 µM)
C[C@H]1[C@H](NC(=O)/C(=N\OC(C)(C)C(=O)O)c2csc(N)n2)C(=O)N1S(=O)(=O)O [AZTREONAM] | 4 µg/mL (≈ 9.19 µM) | 24 µg/mL (≈ 55.1 µM) | 64 µg/mL (≈ 147 µM) | 8 µg/mL (≈ 18.4 µM) | 4 µg/mL (≈ 9.19 µM) | 2 µg/mL (≈ 4.59 µM) | 3 µg/mL (≈ 6.89 µM) | 6 µg/mL (≈ 13.8 µM) | 12 µg/mL (≈ 27.6 µM) | 32 µg/mL (≈ 73.5 µM) | 3 µg/mL | 3 µg/mL | 4 µg/mL | 32 µg/mL | 3 µg/mL | 3 µg/mL | 3 µg/mL | 24 µg/mL | MIC (Pseudomonas aeruginosa [22]): 12 µg/mL (≈ 27.6 µM); MIC (Pseudomonas aeruginosa [23]): 32 µg/mL (≈ 73.5 µM)
CCN1CCN(C(=O)N[C@@H](C(=O)N[C@@H]2C(=O)N3[C@@H]2SC(C)(C)[C@@H]3C(=O)O)c2ccccc2)C(=O)C1=O [PIPERACILLIN] | – | – | – | – | – | – | 4 µg/mL (≈ 7.73 µM) | 48 µg/mL (≈ 92.7 µM) | 64 µg/mL (≈ 124 µM) | 384 µg/mL (≈ 742 µM) | 4 µg/mL | 24 µg/mL | 32 µg/mL | 256 µg/mL | 4 µg/mL | 24 µg/mL | 24 µg/mL | 256 µg/mL | MIC (Pseudomonas aeruginosa [24]): 2 µg/mL; MIC (Pseudomonas aeruginosa [25]): 2 µg/mL; MIC (Pseudomonas aeruginosa [26]): 32 µg/mL; MIC (Pseudomonas aeruginosa [27]): 3 µg/mL; MIC (Pseudomonas aeruginosa [28]): 64 µg/mL; MIC (Pseudomonas aeruginosa [29]): 3 µg/mL; MIC (Pseudomonas aeruginosa [30]): 16 µg/mL; MIC (Pseudomonas aeruginosa [31]): > 256 µg/mL; MIC (Pseudomonas aeruginosa [32]): 8 µg/mL; MIC (Pseudomonas aeruginosa [33]): 4 µg/mL; MIC (Pseudomonas aeruginosa [34]): 2 µg/mL

Reference: ChEMBL document CHEMBL1687765, “NagZ inactivation prevents and reverts beta-lactam resistance, driven by AmpD and PBP 4 mutations, in Pseudomonas aeruginosa” (2010)
